Measurements: ChEMBL document CHEMBL1681760, “Further SAR study on 11-O-substituted aporphine analogues: identification of highly potent dopamine D3 receptor ligands” (Bioorg Med Chem, 2011)
pKi: −log10 of the molar value.

Tests used:
D(3) dopamine receptor = D(3) dopamine receptor (Homo sapiens, UniProt P35462); assay: Displacement of [3H]spiperone from dopamine D3 receptor expressed in human HEK293 cells by liquid scintillation counter; type: cell-based
Procedure, shortened: (§1)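 Stably transfected HEK293 membranes, 15 µg per tube, in duplicate. Competed against [3H]spiperone with increasing compound concentrations from 1 nM. Buffer 50 mM Tris, 4 mM MgCl2, pH 7.4; 30 °C for 50 min. Unlabelled spiperone defined nonspecific binding. Stopped by rapid GF/B filtration and washing with cold 50 mM Tris/5 mM EDTA.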

D(2) dopamine receptor [1] = molecular target: T1, D(2) dopamine receptor (Homo sapiens, UniProt P14416); assay: Displacement of [3H]spiperone from dopamine D2 receptor expressed in human HEK293 cells by liquid scintillation counter; type: cell-based; procedure, shortened: as §1
T1 sequence (P14416 whole entry): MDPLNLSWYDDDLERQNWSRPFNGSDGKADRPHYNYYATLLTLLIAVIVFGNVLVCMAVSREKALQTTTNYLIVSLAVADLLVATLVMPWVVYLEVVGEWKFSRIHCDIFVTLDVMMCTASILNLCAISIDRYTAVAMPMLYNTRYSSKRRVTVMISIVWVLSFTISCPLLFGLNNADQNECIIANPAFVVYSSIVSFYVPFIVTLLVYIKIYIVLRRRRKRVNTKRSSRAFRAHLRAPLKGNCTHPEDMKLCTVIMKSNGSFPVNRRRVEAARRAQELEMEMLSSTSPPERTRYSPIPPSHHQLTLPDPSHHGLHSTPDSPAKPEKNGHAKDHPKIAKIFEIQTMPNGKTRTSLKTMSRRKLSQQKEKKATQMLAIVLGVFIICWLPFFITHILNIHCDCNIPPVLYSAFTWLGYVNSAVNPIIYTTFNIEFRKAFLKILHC

D(1A) dopamine receptor [2] = molecular target: T2, D(1A) dopamine receptor (Homo sapiens, UniProt P21728); assay: Displacement of [3H]SCH23390 from dopamine D1 receptor expressed in human HEK293 cells at 10 uM by liquid scintillation counter; type: cell-based
T2 sequence (P21728 whole entry): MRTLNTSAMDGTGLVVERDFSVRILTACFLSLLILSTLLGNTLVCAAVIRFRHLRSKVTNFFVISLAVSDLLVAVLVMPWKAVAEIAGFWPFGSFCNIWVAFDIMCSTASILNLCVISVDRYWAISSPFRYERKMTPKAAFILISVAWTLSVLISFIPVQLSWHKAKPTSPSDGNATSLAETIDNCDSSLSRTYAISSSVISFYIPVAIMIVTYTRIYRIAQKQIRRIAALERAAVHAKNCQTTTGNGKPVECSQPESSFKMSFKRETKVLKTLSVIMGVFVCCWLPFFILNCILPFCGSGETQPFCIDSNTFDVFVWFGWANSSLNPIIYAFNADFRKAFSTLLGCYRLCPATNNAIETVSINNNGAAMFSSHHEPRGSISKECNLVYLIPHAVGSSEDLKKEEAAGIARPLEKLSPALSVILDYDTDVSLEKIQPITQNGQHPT

D(1A) dopamine receptor [3] = molecular target: T2, D(1A) dopamine receptor; assay: Displacement of [3H]SCH23390 from dopamine D1 receptor expressed in human HEK293 cells by liquid scintillation counter; type: cell-based
Procedure, shortened: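 Membranes from stably transfected HEK293 cells, 15 µg per tube, in duplicate. Incubated with [3H]SCH23390 and increasing compound concentrations from 1 nM. Buffer 50 mM Tris, 4 mM MgCl2, pH 7.4; 50 min at 30 °C. Nonspecific binding with unlabelled SCH23390. Reaction started by adding membranes and stopped by GF/B filtration.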

D(2) dopamine receptor [4] = molecular target: T1, D(2) dopamine receptor; assay: Displacement of [3H]spiperone from dopamine D2 receptor expressed in human HEK293 cells at 10 uM by liquid scintillation counter; type: cell-based
[5] = Selectivity ratio of Ki for 5-HT1A receptor to Ki for dopamine D3 receptor
[6] = molecular target: 5-hydroxytryptamine receptor 2A (Homo sapiens, UniProt P28223); assay: Displacement of [3H]Ketanserin from 5-HT2A receptor expressed in CHO cells by liquid scintillation counter; type: cell-based
Sequence of 5-hydroxytryptamine receptor 2A (P28223 whole entry): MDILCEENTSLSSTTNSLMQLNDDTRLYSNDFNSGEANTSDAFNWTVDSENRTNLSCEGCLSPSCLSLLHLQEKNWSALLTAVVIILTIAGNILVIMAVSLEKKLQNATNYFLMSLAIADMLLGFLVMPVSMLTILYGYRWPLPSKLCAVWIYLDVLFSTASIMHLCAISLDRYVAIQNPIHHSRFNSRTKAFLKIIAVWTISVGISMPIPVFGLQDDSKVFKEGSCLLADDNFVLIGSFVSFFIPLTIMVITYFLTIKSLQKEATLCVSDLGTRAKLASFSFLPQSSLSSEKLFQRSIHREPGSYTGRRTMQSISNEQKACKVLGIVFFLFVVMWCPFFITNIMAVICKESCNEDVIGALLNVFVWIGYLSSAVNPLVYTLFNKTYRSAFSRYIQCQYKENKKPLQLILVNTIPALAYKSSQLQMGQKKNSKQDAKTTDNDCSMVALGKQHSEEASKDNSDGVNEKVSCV
Procedure, shortened: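 Duplicate incubations of CHO membranes (15 µg per tube) with [3H]Ketanserin and a rising compound series starting at 1 nM. Run in 50 mM Tris, 4 mM MgCl2, pH 7.4, at 30 °C for 50 min. Unlabelled ketanserin gave nonspecific binding. Bound counts retained on GF/B filters after cold-buffer washing.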

[7] = molecular target: T3, 5-hydroxytryptamine receptor 1A (Homo sapiens, UniProt P08908); assay: Displacement of [3H]8-OH-DPAT from 5-HT1A receptor expressed in CHO cells by liquid scintillation counter; type: cell-based
T3 sequence (P08908 whole entry): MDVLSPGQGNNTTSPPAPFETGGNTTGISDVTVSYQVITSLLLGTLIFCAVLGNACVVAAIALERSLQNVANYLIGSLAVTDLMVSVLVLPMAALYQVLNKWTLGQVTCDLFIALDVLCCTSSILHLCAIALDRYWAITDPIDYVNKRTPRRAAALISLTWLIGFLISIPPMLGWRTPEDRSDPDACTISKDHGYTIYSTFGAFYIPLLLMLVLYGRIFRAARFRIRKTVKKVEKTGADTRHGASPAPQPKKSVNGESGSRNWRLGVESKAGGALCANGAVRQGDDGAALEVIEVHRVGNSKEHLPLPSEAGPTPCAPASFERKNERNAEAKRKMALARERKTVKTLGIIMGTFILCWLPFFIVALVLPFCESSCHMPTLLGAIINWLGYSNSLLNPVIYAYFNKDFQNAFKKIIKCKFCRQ
Procedure, shortened: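 CHO cell membrane homogenates, 15 µg per tube, in duplicate tubes. Test compound at increasing concentrations from 1 nM with 0.7 nM [3H]8-OH-DPAT. Buffer 50 mM Tris, 4 mM MgCl2, pH 7.4. Incubated 50 min at 30 °C. Nonspecific binding defined with WAY100635. Stopped by GF/B filtration and cold Tris/EDTA wash.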

[8] = Selectivity ratio of Ki for 5-HT2A receptor to Ki for 5-HT1A receptor

Sequence of D(3) dopamine receptor (P35462 whole entry): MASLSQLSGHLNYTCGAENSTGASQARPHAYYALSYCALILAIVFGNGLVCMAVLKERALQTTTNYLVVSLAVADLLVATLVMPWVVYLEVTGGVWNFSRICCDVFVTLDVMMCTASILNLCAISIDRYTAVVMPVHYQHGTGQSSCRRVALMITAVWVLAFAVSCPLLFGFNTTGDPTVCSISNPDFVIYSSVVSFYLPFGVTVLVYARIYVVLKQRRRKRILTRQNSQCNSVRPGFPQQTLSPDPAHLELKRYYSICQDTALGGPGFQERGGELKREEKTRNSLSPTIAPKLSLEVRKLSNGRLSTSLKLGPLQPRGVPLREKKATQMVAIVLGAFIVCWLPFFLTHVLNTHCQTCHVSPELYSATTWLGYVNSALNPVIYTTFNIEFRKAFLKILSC

SMILES	pKi (D(3) dopamine receptor)	pKi (D(2) dopamine receptor [1])	inhibition (D(1A) dopamine receptor [2]) [%]	pKi (D(1A) dopamine receptor [3])	inhibition (D(2) dopamine receptor [4]) [%]	Ratio [5]	pKi [6]	pKi [7]	Ratio [8]
CCCN1CCc2cccc3c2[C@@H]1Cc1cccc(OCCCn2cc(CCN4CCN(c5ccccc5OC)CC4)nn2)c1-3	8.74	6.22	68	–	–	–	–	–	–
C#CCOc1cccc2c1-c1cccc3c1C(C2)N(CCC)CC3 (racemic)	5.62	–	–	–	28	–	–	–	–
CCCN1CCc2cccc3c2C1Cc1cccc(OCc2cn(CCCN4CCN(c5cccc(Cl)c5Cl)CC4)nn2)c1-3 (racemic)	7.46	–	–	5.70	40.5	–	–	–	–
CCCN1CCc2cccc3c2C1Cc1cccc(OCc2cn(CCN4CCN(c5ccccc5OC)CC4)nn2)c1-3 (racemic)	7.36	–	35	–	19	–	–	–	–
CCCN1CCc2cccc3c2C1Cc1cccc(OCc2cn(CCCCN4CCN(c5ccccc5OC)CC4)nn2)c1-3 (racemic)	8.57	6.18	–	5.57	–	3.6	6.76	8.01	18
CCCN1CCc2cccc3c2C1Cc1cccc(OCCCn2cc(CCCN4CCN(c5ccccc5OC)CC4)nn2)c1-3 (racemic)	8.09	–	14	–	18	–	–	–	–
CCCN1CCc2cccc3c2C1Cc1cccc(OCCCn2cc(CN4CCN(c5ccccc5OC)CC4)nn2)c1-3 (racemic)	6.55	–	42	–	51	–	–	–	–
CCCN1CCc2cccc3c2C1Cc1cccc(OCCCNCCCO)c1-3 (racemic)	5.35	–	44	–	9	–	–	–	–

Continued, values first:

pKi (D(3) dopamine receptor)	pKi (D(2) dopamine receptor [1])	inhibition (D(1A) dopamine receptor [2]) [%]	pKi (D(1A) dopamine receptor [3])	inhibition (D(2) dopamine receptor [4]) [%]	Ratio [5]	pKi [6]	pKi [7]	Ratio [8]	SMILES
8.10	6.53	66	–	–	–	–	–	–	CCCN1CCc2cccc3c2[C@@H]1Cc1cccc(OCc2cn(CCCCN4CCN(c5ccccc5OC)CC4)nn2)c1-3
8.04	6.21	–	5.80	–	–	–	–	–	CCCN1CCc2cccc3c2[C@H]1Cc1cccc(OCc2cn(CCCCN4CCN(c5ccccc5OC)CC4)nn2)c1-3
8.11	6.11	54	–	–	–	–	–	–	CCCN1CCc2cccc3c2[C@H]1Cc1cccc(OCCCn2cc(CCN4CCN(c5ccccc5OC)CC4)nn2)c1-3
6.72	6.76	–	5.93	–	–	–	–	–	CCCN1CCc2cccc3c2[C@@H]1Cc1cccc(OCCCCN2CCN(c4ccccc4OC)CC2)c1-3
7.63	6.85	–	5.88	–	–	–	–	–	CCCN1CCc2cccc3c2[C@H]1Cc1cccc(OCCCCN2CCN(c4ccccc4OC)CC2)c1-3
7.68	5.92	67	–	–	–	–	–	–	CCCN1CCc2cccc3c2C1Cc1cccc(OCc2cn(CCCN4CCN(c5ccccc5OC)CC4)nn2)c1-3 (racemic)
6.72	–	63	–	6	–	–	–	–	CCCN1CCc2cccc3c2C1Cc1cccc(OCc2cn(CCCN4CCN(c5ccccc5)CC4)nn2)c1-3 (racemic)
6.27	–	32	–	13	–	–	–	–	CCCN1CCc2cccc3c2C1Cc1cccc(OCc2cn(CCCN4CCN(c5ncccn5)CC4)nn2)c1-3 (racemic)
8.09	6.69	–	5.72	–	–	–	–	–	CCCN1CCc2cccc3c2C1Cc1cccc(OCCCn2cc(CCCCN4CCN(c5ccccc5OC)CC4)nn2)c1-3 (racemic)
8.94	5.13	64	–	–	6.6	6.61	8.12	32	CCCN1CCc2cccc3c2C1Cc1cccc(OCCCn2cc(CCN4CCN(c5ccccc5OC)CC4)nn2)c1-3 (racemic)
7.70	7.06	–	6.13	–	–	4.00	7.24	–	CCCN1CCc2cccc3c2C1Cc1cccc(OCCCCN2CCN(c4ccccc4OC)CC2)c1-3 (racemic)
6.99	6.40	–	6.04	–	–	–	–	–	CCCN1CCc2cccc3c2C1Cc1cccc(OCCCN(CCCN2CCN(c4ccccc4OC)CC2)S(C)(=O)=O)c1-3 (racemic)
